From PubChem
CRFR2-BP ag – agonists of CRF-BP/CRF-R2 complex, primary screen, cell-based, HEK293, calcium dye fluorescence, uHTS. CRF-binding protein / CRF receptor 2 complex (human). calcium dye fluorescence (FLIPR); percent of saturating CRF peptide response. activation, % at 13.2 µM. 0.46% of 350,000 active. AID 588473, 2011;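 active means activation of at least 50%, plus an integration ratio under a set limit after plate pattern correction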;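 further: plate controls were neutral control wells without compound for no effect and CRF at EC100 for full effect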
CRFR2-BP antag – antagonists of CRF-BP/CRF-R2 complex, primary screen, cell-based, HEK293, calcium dye fluorescence, uHTS | CRF-induced calcium fluorescence | inhibition, % at 11.8 µM | 0.59% of 350,000 active | AID 588475, 2011;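 active means inhibition of the ligand-induced calcium signal above about 50% at the single tested concentration, limit read from the data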
Tn6 DDE FP – inhibitors of Tn6 peptide binding to fibrin DD(E), primary screen, biochemical, fluorescence polarization, human fibrin, Tn6 probe; Fibrinogen beta chain (Homo sapiens), P02675; Fibrin DD(E) TRITC-Tn6 fluorescence polarization displacement; inhibition, % at 8.3 µM; 0.21% of 370,000 active;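 active means inhibition above a per-campaign cutoff: mean of compounds within control limits plus 3 SD, cut at about 15% in these data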;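 further: 0% = median of all compound wells on the plate and 100% = blocking peptide control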
Target sequence (P02675 whole entry, looked up): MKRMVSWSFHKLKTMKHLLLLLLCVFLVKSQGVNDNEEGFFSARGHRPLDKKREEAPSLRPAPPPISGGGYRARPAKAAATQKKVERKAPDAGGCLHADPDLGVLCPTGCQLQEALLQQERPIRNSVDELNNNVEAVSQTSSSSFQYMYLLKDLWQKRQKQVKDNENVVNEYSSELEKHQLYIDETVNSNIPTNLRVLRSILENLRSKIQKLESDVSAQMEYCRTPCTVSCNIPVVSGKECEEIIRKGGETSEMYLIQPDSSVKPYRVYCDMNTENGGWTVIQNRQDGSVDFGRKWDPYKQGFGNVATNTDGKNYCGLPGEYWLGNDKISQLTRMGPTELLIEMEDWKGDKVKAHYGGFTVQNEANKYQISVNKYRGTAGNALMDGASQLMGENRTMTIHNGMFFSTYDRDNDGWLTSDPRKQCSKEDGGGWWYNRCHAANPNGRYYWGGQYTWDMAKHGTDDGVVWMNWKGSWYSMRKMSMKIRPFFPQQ
DDE Tn7 FP inh – inhibitors of Tn7 peptide binding to fibrin DD(E), primary screen, biochemical, fluorescence polarization, human fibrin, Tn7 probe | Fibrinogen beta chain (Homo sapiens), P02675 | FP displacement of FITC-Tn7 peptide from fibrin DD(E); 0% = median of compound wells per plate | inhibition, % at 8.3 µM | 0.13% of 370,000 active;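 active means inhibition above the mean of compounds falling within the control limits plus 3 SD of them, cut at about 14% in these data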;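 further: 0% = plate median of compound wells and 100% = 10 µM Aha-Tn7 peptide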
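Also added: labelled Tn7 tracer, 0.1 µM; Assay system: human fibrin DD(E) protein; Amount: 2 µM fibrin DD(E); Schedule: 10 min compound pre-incubation, 3 h probe incubation at room temperature; Repeats: one replicate per compound; Read-out basis: percent inhibition; Measured by: fluorescence polarization of the labelled Tn7 tracer.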
NRP1-CendR mod – modulators of CendR peptide binding to NRP-1, primary screen, biochemical, fluorescence polarization, uHTS; 0.85% of 360,000 active; AID 602438, 2012; Neuropilin-1 (Homo sapiens), O14786; FAM-RPARPAR peptide binding to NRP-1; inhibition, % at 25 µM;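 active means inhibition or corrected inhibition above about 18%, plus a signal ratio from 0.5 to 1.5, limit read from the data, passing the limit was not always enough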
KLK7 zymogen act – proKLK7 zymogen activators, primary screen, biochemical, fluorescence intensity; purified proKLK7, EDANS-DABCYL substrate fluorescence; 100% is mature enzyme control, 0% vehicle; 0.9% of 370,000 active; Kallikrein-7 (Homo sapiens), P49862; activation, % at 7 µM;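 active means activation above the mean of all tested compounds plus 3 SD, computed per campaign excluding outliers beyond control limits, cut at about 13% in these data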
proKLK7 act conf – proKLK7 zymogen activators, confirmation, biochemical, fluorescence intensity, triplicate | 68% of 3,200 active | activation, % at 7 µM | purified proKLK7, EDANS-DABCYL substrate fluorescence; scaled: vehicle 0, mature enzyme 100 | shares compounds with KLK7 zymogen act | AID 686949, 2013;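 active means activation, as change over the incubation, above the mean of all tested compounds plus 3 SD, cut at about 13% in these data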
EDANS-DABCYL int – EDANS-DABCYL substrate optical interference, artefact control for kallikrein-7 zymogen activator project, biochemical, fluorescence intensity, high throughput; shares compounds with KLK7 zymogen act; no enzyme, 4 h; solvent 0%, active enzyme control 100%; activation, % at 7 µM; 80% of 3,200 active; AID 686952, 2013;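 active means activation above the all-compound mean plus 3 SD, ignoring values outside control-based bounds, cut at about 4.8% in these data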;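 further: value is the 4 h activation minus the activation read at time zero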
Active calls of the source: *; nt = no result given. Sampled rows, rich in hits. Any-hit rate of the full collection: about 2.9%.

SMILES | CRFR2-BP ag | CRFR2-BP antag | Tn6 DDE FP | DDE Tn7 FP inh | NRP1-CendR mod | KLK7 zymogen act | proKLK7 act conf | EDANS-DABCYL int
NS(=O)(=O)c1ccc(N2N=C(c3ccccc3)CC2c2ccccc2)cc1 (stereo not drawn) | -3 | -9 | -2 | -5 | 4 | -312 | nt | nt
C=CCNc1sc(C(=O)c2cccs2)c(N)c1C#N | 0 | -9 | -1 | 1 | -29 | 87* | 6 | -6
CCCCCCCCN1C(=O)[C@@H](CC(=O)NCc2ccc(OC)c(OC)c2)C[C@@]2(C(=O)OC)C1=C[C@H](C(C)C)O[C@@H]2C1CC1 | nt | nt | 0 | 0 | nt | 1 | nt | nt
COC(=O)c1cc(NC(=O)CC(=O)c2cccc(N)c2)cc(C(=O)OC)c1 | -1 | -10 | -24 | -7 | 4 | 15* | -1 | 0
Cc1cc(N(C)Cc2ccccc2)nc2cc(O)ccc12 | -2 | 0 | -3 | 5 | 2 | 35* | 64* | 74*
CN(C(=O)NC(=O)C1=C(N2CCOCC2)/C(=C/c2ccccc2)CC1)S(C)(=O)=O | 0 | -12 | 0 | 3 | -28 | 146* | 342* | 332*
CCCCN(CC)CCCNC(=O)c1cc2cc3ccc(OC)cc3nc2o1 | 0 | 7 | 0 | -3 | -3 | 63* | 58* | 72*
COc1ccc(C(=O)N(C)[C@H]2C[C@H]3c4[nH]c5ccccc5c4CCN3C(=O)[C@H]2CO)cc1 | 7 | -18 | 6 | -1 | -35 | 44* | 51* | 57*
CCN(CC)Cc1c(O)ccc2c(=O)c(-c3ccccc3OC)coc12 | -3 | 5 | 0 | 4 | 12 | 85* | 51* | 74*
COC(=O)[C@]12C[C@H](CC(=O)N3CCCC3)C(=O)N(Cc3ccc4c(c3)OCO4)C1=C[C@H](C(C)C)O[C@@H]2C1CC1 | nt | nt | 4 | -6 | nt | 0 | nt | nt
Cn1c(=O)c2nc(NCc3ccccc3)cnc2n(C)c1=O | 16 | -22 | 0 | -6 | -6 | 15* | 30* | 40*
O=c1nc(-c2ccccc2)cc(-c2ccccc2)[nH]1 | -3 | -6 | -1 | 0 | 0 | 6 | nt | nt
Nc1cc(Nc2ccccc2)c2nonc2c1[N+](=O)[O-] | -3 | 9 | -4 | 3 | -85 | 13* | -1 | 0
Cc1cccc(N=c2oc3cc(O)ccc3cc2C(N)=O)c1 | 5 | -59 | -6 | 6 | -34 | 53* | 27* | 27*
O=C(Cn1cnc2ccccc2c1=O)N1CCN(Cc2ccc(F)cc2)CC1 | nt | nt | 4 | 4 | nt | -1 | nt | nt
CCOc1ccccc1Oc1coc2cc(OC(=O)c3ccco3)ccc2c1=O | 1 | 48 | 9 | 0 | 2 | 96* | 264* | 235*
Cc1ccccc1CS(=O)(=O)Cc1ccc(C(=O)Nc2cccc(Cl)c2F)o1 | nt | nt | 10 | 5 | nt | 0 | nt | nt
C[C@@H]1CN([C@@H](C)CO)C(=O)c2cccc(NS(C)(=O)=O)c2O[C@H]1CN(C)Cc1ccc(Oc2ccccc2)cc1 | -2 | 4 | -3 | -4 | 7 | 0 | nt | nt
COc1cc(C(CCN2CCCC(C)C2)c2c(OC)cc(OC)c3c2OC(=O)CC3c2ccc(N(C)C)cc2)cc(OC)c1OC (stereo not drawn) | 0 | -12 | nt | nt | 1 | nt | nt | nt
O=C(OCc1cn(Cc2ccc(F)cc2F)nn1)N1CCCC1 | nt | nt | -17 | 3 | nt | 0 | nt | nt
Cc1nnc(SCC(=O)NNC(=O)c2ccc(Br)cc2)n1C | 0 | -14 | -3 | -3 | 9 | 0 | nt | nt
